These results are taken from ChEMBL document CHEMBL4359848, “Merging memantine and ferulic acid to probe connections between NMDA receptors, oxidative stress and amyloid-β peptide in Alzheimer's disease” (Eur J Med Chem, 2019).

Molecules are shown by their SMILES. Activity calls are given as the source filed them. The rule behind the calls is not given here.

Data set [1] relates to SH-SY5Y. Briefly: Cytoprotective activity in human SH-SY5Y cells assessed as increase in HO1 mRNA expression level at 10 uM incubated for 6 hrs by RT-PCR analysis relative to control. It counts as functional. Put shortly: (§1)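 SH-SY5Y cells in EMEM/F-12 (1:1) with 10% heat-inactivated FBS, 37 °C, 5% CO2, exposed 6 h to 10 μM compound, final DMSO <0.1%. Total RNA extracted and Nrf2 and HO-1 mRNA quantified by real-time RT-PCR with GAPDH as endogenous reference. Mean ± SEM, experiments repeated at least three times.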

Data set [2] relates to SH-SY5Y. Put plainly: Cytoprotective activity in human SH-SY5Y cells assessed as increase in Nrf2 mRNA expression level at 10 uM incubated for 6 hrs by RT-PCR analysis. It counts as functional, cell-based. An outline of the steps:
as §1

For data set [3], the system named is SH-SY5Y. Put plainly: Neuroprotective activity in human SH-SY5Y cells assessed as reduction in H2O2-induced intracellular ROS formation at 10 uM preincubated for 24 hrs followed H2O2 addition and measured after 10 to 90 mins by DCFH-DA staining based assay. It counts as functional, cell-based. An outline of the steps: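 SH-SY5Y cells pretreated 24 h with 10 μM compound, then loaded with 25 μM DCFH-DA for 45 min and challenged with 300 μM H2O2. Fluorescence (485/530 nm) followed from 10 to 90 min. Compared against H2O2 alone by Dunnett's test.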

The test system of data set [4] is SH-SY5Y. Put plainly: Neuroprotective activity in human SH-SY5Y cells assessed as reduction in H2O2-induced intracellular ROS formation at 10 uM and measured for 30 to 300 mins by DCFH-DA staining based assay. It counts as functional, cell-based. Put shortly:
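SH-SY5Y cells loaded with 25 μM DCFH-DA for 45 min, then given 10 μM compound together with 300 μM H2O2. Fluorescence read at ex 485/em 530 nm over 30–300 min. Compared against H2O2 alone by Dunnett's test.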

The subject of data set [5] is SH-SY5Y. Briefly: Cytotoxicity against human SH-SY5Y cells assessed as reduction in cell viability up to 20 uM incubated for 24 hrs by MTT assay. It counts as cell-based. Put shortly: (§2)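 SH-SY5Y cells plated at 2.5×10^4 per well and exposed 24 h to 1–50 μM. MTT at 1 mg/mL in complete medium for 4 h, then SDS solubilisation for 24 h and absorbance read. Viability given as % of untreated control. Dunnett's test, n = 3.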
(In general: Formazan colour is commonly taken as a measure of viable cells.)

Data set [6] has as its target Glutamate NMDA receptor; GRIN1/GRIN2A (Homo sapiens, UniProt Q05586+Q12879). Briefly: Antagonist activity at GluN1a/GluN2A (unknown origin) expressed in Xenopus laevis oocytes at -60 mV holding potential by voltage clamp method. It counts as cell-based. Put shortly: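 Rat-free detail absent; GluN1-1a/GluN2A cRNA (1:1 by weight) injected into defolliculated oocytes, kept 3–4 days at 18 °C in modified Barth's media. Two-electrode voltage clamp at -60 mV, perfusion with 96 mM NaCl, 2 mM KCl, 1.8 mM CaCl2, 10 mM HEPES pH 7.5. Currents evoked by 100 μM NMDA + 10 μM glycine; compound 0.01–100 μM added at steady state until new plateau; % control fit to Hill equation for IC50; ≥5 oocytes.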

Data set [7] deals with H4. Put plainly: Cytotoxicity against human H4 cells harboring swedish mutant form of APP assessed as reduction in cell viability up to 20 uM incubated for 24 hrs by MTT assay. It counts as cell-based. Particulars: h4, 24 h.
In data set [8] the test system is H4. Put plainly: Effect on total intracellular APP in human H4 cells harboring swedish mutant form of APP assessed as change in full length APP protein level at 10 uM incubated for 24 hrs by Western blot analysis. It counts as cell-based. Particulars: h4, 24 h. Put shortly:
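H4 cells bearing Swedish APP, kept in DMEM/10% FBS under hygromycin B and blasticidin S selection, treated 24 h with 10 μM. Lysates analysed by Western blot for full-length APP. Densitometry normalized to α-tubulin. One-way ANOVA with post-hoc test.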
For orientation: Immunoblotting shows a protein as a band on a membrane.

A further data set is filed under the species Homo sapiens. Put plainly: Activation of alpha secretase in human H4 cells harboring swedish mutant form of APP assessed as increase in sAPPalpha protein level at 10 uM incubated for 24 hrs by Western blot analysis.
The subject of data set [9] is SH-SY5Y. Put plainly: Cytotoxicity against human SH-SY5Y cells assessed as reduction in cell viability up to 50 uM incubated for 24 hrs by MTT assay. It counts as cell-based. An outline of the steps: as §2
In data set [10] the test system is SH-SY5Y. Briefly: Cytoprotective activity in human SH-SY5Y cells assessed as increase in HO1 protein level at 20 uM incubated for 24 hrs by Western blot analysis. It counts as functional. An outline of the steps: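 SH-SY5Y human neuroblastoma cells (EMEM/Ham's F-12 with 10% heat-inactivated FBS, 37 °C, 5% CO2) treated 24 h at 10 or 20 μM, compound diluted from DMSO stock (final DMSO <0.1%). Whole-cell lysates in Tris/NaCl/EDTA/Triton buffer, SDS-PAGE and PVDF blot probed with anti-HO-1. Tubulin served as loading control, ECL detection, densitometry given as % of untreated control.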

Data set [11] deals with SH-SY5Y. Briefly: Cytoprotective activity in human SH-SY5Y cells assessed as increase in HO1 protein level incubated for 24 hrs by Western blot analysis. It counts as functional, cell-based. Put shortly:
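SH-SY5Y cells treated 24 h at 10 or 20 μM. Cells washed in ice-cold PBS, lysed in Tris/NaCl/EDTA/Triton buffer, equal protein run on reducing SDS-PAGE, blotted to PVDF. Probed with anti-HO-1 (1:1000), β-tubulin as loading control, ECL detection. Densitometry expressed as % of control ± SEM.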

Sequence of Glutamate NMDA receptor; GRIN1/GRIN2A (Q12879 whole entry, other chains not shown, the tested form may be a part): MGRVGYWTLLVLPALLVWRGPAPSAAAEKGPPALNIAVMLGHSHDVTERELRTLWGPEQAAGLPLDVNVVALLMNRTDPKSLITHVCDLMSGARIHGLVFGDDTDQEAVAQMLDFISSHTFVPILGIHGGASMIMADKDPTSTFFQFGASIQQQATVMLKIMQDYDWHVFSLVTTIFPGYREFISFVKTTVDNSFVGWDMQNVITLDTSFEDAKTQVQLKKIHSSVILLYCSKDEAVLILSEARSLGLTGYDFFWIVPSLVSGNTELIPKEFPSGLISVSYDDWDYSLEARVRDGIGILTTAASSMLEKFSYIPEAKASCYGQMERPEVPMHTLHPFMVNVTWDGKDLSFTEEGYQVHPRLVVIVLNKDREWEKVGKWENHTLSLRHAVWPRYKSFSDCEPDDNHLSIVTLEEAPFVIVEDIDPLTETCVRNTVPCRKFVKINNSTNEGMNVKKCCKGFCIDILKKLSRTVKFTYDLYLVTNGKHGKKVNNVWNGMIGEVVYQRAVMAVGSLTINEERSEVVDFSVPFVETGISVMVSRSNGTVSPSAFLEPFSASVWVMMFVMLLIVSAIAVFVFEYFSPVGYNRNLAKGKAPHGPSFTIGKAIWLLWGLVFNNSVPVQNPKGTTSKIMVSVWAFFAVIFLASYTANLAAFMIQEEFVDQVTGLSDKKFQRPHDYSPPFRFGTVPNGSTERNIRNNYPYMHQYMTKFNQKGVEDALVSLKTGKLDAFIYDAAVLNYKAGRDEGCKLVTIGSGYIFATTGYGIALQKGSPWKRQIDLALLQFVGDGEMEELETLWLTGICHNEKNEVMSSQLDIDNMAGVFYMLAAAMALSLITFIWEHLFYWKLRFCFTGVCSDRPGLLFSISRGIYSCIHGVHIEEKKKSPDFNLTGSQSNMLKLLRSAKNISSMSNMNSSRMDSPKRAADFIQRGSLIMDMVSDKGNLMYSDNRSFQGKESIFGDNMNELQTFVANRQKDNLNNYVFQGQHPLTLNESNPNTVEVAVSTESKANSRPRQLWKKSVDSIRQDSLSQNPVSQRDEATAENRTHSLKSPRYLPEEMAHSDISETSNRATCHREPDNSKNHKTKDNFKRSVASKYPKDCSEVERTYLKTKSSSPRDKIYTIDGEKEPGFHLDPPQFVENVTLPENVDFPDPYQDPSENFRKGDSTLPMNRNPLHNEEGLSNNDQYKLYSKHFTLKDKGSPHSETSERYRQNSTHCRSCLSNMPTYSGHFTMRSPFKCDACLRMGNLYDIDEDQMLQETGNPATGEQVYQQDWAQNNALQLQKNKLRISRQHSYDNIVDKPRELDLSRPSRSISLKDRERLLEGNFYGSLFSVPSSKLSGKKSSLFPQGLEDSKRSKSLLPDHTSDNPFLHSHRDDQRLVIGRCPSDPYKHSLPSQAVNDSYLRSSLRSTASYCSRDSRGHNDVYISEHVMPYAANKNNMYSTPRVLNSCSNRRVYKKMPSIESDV

One may read the IC50 as the point on the concentration scale where inhibition reaches its midpoint. As to `COc1cc(/C=C/C(=O)NCCCCCNC23CC4CC(C)(CC(C)(C4)C2)C3)ccc1O`, the result with SH-SY5Y [1] and in the data set with SH-SY5Y [2] was inactive. Also, the outcome in the data set on SH-SY5Y [3] and in the data set on SH-SY5Y [4] was Active. The Activity entry in the data set with SH-SY5Y [5], in the data set on H4 [7] and in the data set with H4 [8] was “Non-Toxic” in each case. Half-maximal inhibition in data set [6] (IC50) required 14.1 µM. Further, the activation entry in the data set filed under Homo sapiens was “inactive”.
Take `COc1cc(/C=C/C(=O)NCCCCNC23CC4CC(C)(CC(C)(C4)C2)C3)ccc1O`: the outcome in the data set on SH-SY5Y [1] and in the data set with SH-SY5Y [2] was inactive. For the same compound, the outcome in the data set on SH-SY5Y [3] and in the data set with SH-SY5Y [4] was Active. The Activity result in the data set on SH-SY5Y [5], in the data set with H4 [7], with H4 [8] and in the data set with SH-SY5Y [9] was “Non-Toxic” in each case. The same compound displayed an IC50 in data set [6] of 23.9 µM. The activation result in the data set filed under Homo sapiens was “inactive”.
`COc1cc(/C=C/C(=O)NCCCCCCNC23CC4CC(C)(CC(C)(C4)C2)C3)ccc1O`: in the data set on SH-SY5Y [10], the “fold change (FC)” value worked out at 2. The Activity entry was “Dose-dependent effect” in the data set with SH-SY5Y [11]; 150% in the data set with SH-SY5Y [1]; “Non-Toxic” in the data set on SH-SY5Y [5]; “Non-Toxic” in the data set on H4 [7]; “Non-Toxic” in the data set on H4 [8]. For the same compound, the outcome in the data set with SH-SY5Y [2], in the data set on SH-SY5Y [3] and in the data set with SH-SY5Y [4] was Active. Further, the IC50 in data set [6] was determined as 6.9 µM. Also, in the data set listed under Homo sapiens, the activation result was “Active”.
For the compound `COc1cc(/C=C/C(=O)O)ccc1O` [FERULATE], the outcome with SH-SY5Y [1] and with SH-SY5Y [2] was inactive. The outcome in the data set on SH-SY5Y [3] and in the data set on SH-SY5Y [4] was Active. In addition, the Activity entry in the data set with SH-SY5Y [5] and in the data set with SH-SY5Y [9] was “Non-Toxic” in each case. Moreover, the activation result in the data set listed under Homo sapiens was “inactive”.
In turn, `COc1cc(/C=C/C(=O)NCCCNC23CC4CC(C)(CC(C)(C4)C2)C3)ccc1O` showed an IC50 in data set [6] greater than 100 µM.
In data set [6], `COc1cc(/C=C/C(=O)NCCCCNC(=O)C23CC4(C)CC(C)(CC(N)(C4)C2)C3)ccc1O` returned an IC50 greater than 100 µM.
In data set [6], `COc1cc(/C=C/C(=O)NCCNC(=O)C23CC4(C)CC(C)(CC(N)(C4)C2)C3)ccc1O` came in with a half-maximal inhibitory concentration (IC50) greater than 100 µM.
`COc1cc(/C=C/C(=O)NCCCNC(=O)C23CC4(C)CC(C)(CC(N)(C4)C2)C3)ccc1O`: the IC50 in data set [6] is greater than 100 µM.
